≈ marks a conversion by molar mass, not a printed value. Where only a bound is given, the exact number is not on record here.

Series [1] has as its system Mycobacterium tuberculosis. The series can be described thus: Antimycobacterial activity against Mycobacterium tuberculosis H37Ra by microplate Alamar blue assay. It counts as functional. In a few lines:
(§1)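 Same alamar blue microplate setup (7H9GC, 2.5 × 10⁵ CFU/mL, 6 days, then dye read after about 24 h), using 2-fold compound dilutions. MIC90 is the lowest concentration giving about 90% inhibition relative to bacteria-only wells after background subtraction. Visual MIC is the lowest concentration preventing the blue-to-pink change.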

In series [2] the test system is Escherichia coli. The series can be described thus: Antibacterial activity against Escherichia coli ATCC 25922 after 16 to 20 hrs by broth microdilution method. It counts as functional. To be noted: for MIC: Escherichia coli, ATCC 25922. In a few lines: (§2)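 Broth microdilution MIC. Exponentially growing bacteria diluted in sterile liquid medium to a final inoculum of 1 × 10⁴ CFU/mL. Cultured with compound dilutions for 16-20 h; compounds tested at 100, 50, 10 and 1 µg/mL. MIC taken as the concentration giving 100% inhibition of bacterial growth.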

Series [3] has as its system Bacillus subtilis. The series can be described thus: Antibacterial activity against Bacillus subtilis ATCC 6633 after 16 to 20 hrs by broth microdilution method. It counts as functional. Put shortly: as §2
The subject of a further series is Vero. The series can be described thus: Toxicity against Vero cells after 3 days by MTT test. The format is cell-based. The settings on record: chlorocebus sabaeus, 72 h. Put shortly:
(§3)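 MTT viability assay. Vero or HFF cells seeded at 2.5 × 10⁵ cells/well and left to attach 6-8 h. Exposed to compound at 100, 50, 25, 12.5, 6.3 and 1.5 µg/mL for 3 days at 37 °C, with a DMSO control. MTT added for 4 h, then solubilized overnight; absorbance read at 560-650 nm.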

Series [4] relates to Staphylococcus aureus. The series can be described thus: Antibacterial activity against Staphylococcus aureus ATCC 25923 after 16 to 20 hrs by broth microdilution method. It counts as functional. In a few lines:
as §2

Series [5] has as its system Mycobacterium tuberculosis. The series can be described thus: Antimycobacterial activity against Mycobacterium tuberculosis H37Ra at 10 ug/mL by microplate Alamar blue assay. The format is functional. In a few lines: (§4)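 MABA with M. bovis BCG, M. tuberculosis H37Ra or M. avium ATCC 25291. DMSO stocks (10 mg/mL) diluted in 7H9GC; final inoculum 2.5 × 10⁵ CFU/mL. Incubated 6 days, then alamar blue plus Tween 80 added and read by fluorescence after about 24 h. […]. Tested in triplicate at 100, 50, 10 and 1 µg/mL; two experiments, mean reported.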

Series [6] deals with Mycobacterium tuberculosis. The series can be described thus: Antimycobacterial activity against Mycobacterium tuberculosis H37Ra at 1ug/mL by microplate Alamar blue assay. It counts as functional. In a few lines: as §4
The test system of another series is Streptococcus pneumoniae. The series can be described thus: Antibacterial activity Streptococcus pneumoniae ATCC 49619 after 16 to 20 hrs by broth microdilution method. The format is functional. In a few lines:
as §2

Series [7] relates to Listeria monocytogenes. The series can be described thus: Antibacterial activity Listeria monocytogenes ATCC 15313 after 16 to 20 hrs by broth microdilution method. It counts as functional. In a few lines: as §2
Series [8] deals with Streptococcus pyogenes. The series can be described thus: Antibacterial activity Streptococcus pyogenes ATCC 19615 after 16 to 20 hrs by broth microdilution method. It counts as functional. Put shortly: as §2
In series [9] the test system is Klebsiella aerogenes. The series can be described thus: Antibacterial activity against Enterobacter aerogenes after 16 to 20 hrs by broth microdilution method. The format is functional. To be noted: for MIC: Klebsiella aerogenes. Put shortly: as §2
The next series deals with Enterococcus faecalis. The series can be described thus: Antibacterial activity Enterococcus faecalis ATCC 29212 after 16 to 20 hrs by broth microdilution method. It counts as functional. Put shortly: as §2
For series [10], the system named is Mycobacterium avium. The series can be described thus: Antimycobacterial activity against Mycobacterium avium ATCC 25291 at 100 ug/mL by microplate Alamar blue assay. The format is functional. Put shortly:
as §4

Series [11] concerns Mycobacterium tuberculosis. The series can be described thus: Antimycobacterial activity against Mycobacterium tuberculosis H37Ra at 50 ug/mL by microplate Alamar blue assay. It counts as functional. In a few lines: as §4
Series [12] relates to Pseudomonas aeruginosa. The series can be described thus: Antibacterial activity against Pseudomonas aeruginosa […] after 16 to 20 hrs by broth microdilution method. It counts as functional. To be noted: for MIC: Pseudomonas aeruginosa, ATCC 13048. Put shortly:
as §2

The next series concerns Proteus vulgaris. The series can be described thus: Antibacterial activity against Proteus vulgaris ATCC 49132 after 16 to 20 hrs by broth microdilution method. The format is functional. In a few lines:
as §2

A short description of series [13]: Toxicity against human foreskin fibroblast cells after 3 days by MTT test. The format is cell-based. Put shortly: as §3
The subject of series [14] is Salmonella typhimurium. The series can be described thus: Antibacterial activity against Salmonella Typhimurium after 16 to 20 hrs by broth microdilution method. The format is functional, Salmonella enterica subsp. enterica serovar Typhimurium. The settings on record: for MIC: Salmonella enterica. In a few lines:
as §2

Series [15] deals with Mycobacterium tuberculosis. The series can be described thus: Antimycobacterial activity against Mycobacterium tuberculosis H37Ra at 100 ug/mL by microplate Alamar blue assay. It counts as functional. Put shortly: as §4
Series [16] deals with Staphylococcus epidermidis. The series can be described thus: Antibacterial activity against Staphylococcus epidermidis ATCC 14990 after 16 to 20 hrs by broth microdilution method. The format is functional. Put shortly:
as §2

Series [17] concerns Mycobacterium avium. The series can be described thus: Antimycobacterial activity against Mycobacterium avium ATCC 25291 at 2 ug/mL by microplate Alamar blue assay. The format is functional.
Series [18] has as its system Mycobacterium avium. The series can be described thus: Antimycobacterial activity against Mycobacterium avium ATCC 25291 by microplate Alamar blue assay. It counts as functional. Put shortly: as §1
Series [19] concerns Klebsiella aerogenes. The series can be described thus: Antibacterial activity against Enterobacter aerogenes at 1 ug/ml after 16 to 20 hrs by broth microdilution method. The format is functional.
For series [20], the system named is Staphylococcus epidermidis. The series can be described thus: Antibacterial activity against Staphylococcus epidermidis ATCC 14990 at 1 ug/ml after 16 to 20 hrs by broth microdilution method. It counts as functional.
Series [21] concerns Pseudomonas aeruginosa. The series can be described thus: Antibacterial activity against Pseudomonas aeruginosa […] at 1 ug/ml after 16 to 20 hrs by broth microdilution method. It counts as functional.
In series [22] the test system is Streptococcus pyogenes. The series can be described thus: Antibacterial activity Streptococcus pyogenes ATCC 19615 at 1 ug/ml after 16 to 20 hrs by broth microdilution method. The format is functional.
The test system of series [23] is Salmonella typhimurium. The series can be described thus: Antibacterial activity against Salmonella Typhimurium at 1 ug/ml after 16 to 20 hrs by broth microdilution method. The format is functional, Salmonella enterica subsp. enterica serovar Typhimurium. The settings on record: Salmonella enterica.
Series [24] deals with Escherichia coli. The series can be described thus: Antibacterial activity against Escherichia coli ATCC 25922 at 1 ug/ml after 16 to 20 hrs by broth microdilution method. The format is functional.
The test system of series [25] is Staphylococcus aureus. The series can be described thus: Antibacterial activity against Staphylococcus aureus ATCC 25923 at 1 ug/ml after 16 to 20 hrs by broth microdilution method. The format is functional.
Series [26] concerns Bacillus subtilis. The series can be described thus: Antibacterial activity against Bacillus subtilis ATCC 6633 at 1 ug/ml after 16 to 20 hrs by broth microdilution method. It counts as functional.
The test system of series [27] is Listeria monocytogenes. The series can be described thus: Antibacterial activity Listeria monocytogenes ATCC 15313 at 1 ug/ml after 16 to 20 hrs by broth microdilution method. The format is functional.

In series [1], `CCCCCCCCC#Cc1cn([C@@H]2O[C@H](CO)[C@@H](O)[C@H]2F)c(=O)[nH]c1=O` came in with an MIC90 of 50 µg/mL (≈ 131 µM). The MIC in the series on Escherichia coli [2] is greater than 100 µg/mL; against Bacillus subtilis [3] (Bacillus subtilis, ATCC 6633) it was greater than 100 µg/mL; against Staphylococcus aureus [4] (Staphylococcus aureus, ATCC 25923), 100 µg/mL (≈ 261 µM); against Streptococcus pneumoniae (Streptococcus pneumoniae, ATCC 49619) it was 100 µg/mL (≈ 261 µM); in the series on Listeria monocytogenes [7] (Listeria monocytogenes, ATCC 15313), 100 µg/mL (≈ 261 µM); with Streptococcus pyogenes [8] (Streptococcus pyogenes, ATCC 19615) it was 100 µg/mL (≈ 261 µM). Moreover, the MIC was greater than 100 µg/mL against Klebsiella aerogenes [9]; 100 µg/mL (≈ 261 µM) against Enterococcus faecalis (Enterococcus faecalis, ATCC 29212); greater than 100 µg/mL in the series on Pseudomonas aeruginosa [12]; greater than 100 µg/mL against Proteus vulgaris; greater than 100 µg/mL in the series with Salmonella typhimurium [14]; 100 µg/mL (≈ 261 µM) in series [16] (Staphylococcus epidermidis, ATCC 14990). Besides, the CC10 in the series with Vero was greater than 100 µg/mL. Besides, the Inhibition (with Staphylococcus aureus [4]; in the series on Streptococcus pneumoniae; in the series on Listeria monocytogenes [7]; with Streptococcus pyogenes [8]; in the series on Enterococcus faecalis; in [16]) was 100% in each case. The same molecule registered an inhibition at 10 µg/mL in series [5] of 50%. In [6], this molecule came in with an inhibition at 1 µg/mL of 25%. Besides, the inhibition at 100 µg/mL with Mycobacterium avium [10] was 50%; in series [15], 100%. Besides, the inhibition at 50 µg/mL in series [11] came to 100%. Moreover, in [13], the CC50 at 72 h is greater than 100 µg/mL.
As to `CC[C@H]1OC(=O)[C@H](C)[C@@H](O[C@H]2C[C@@](C)(OC)[C@@H](O)[C@H](C)O2)[C@H](C)[C@@H](O[C@@H]2O[C@H](C)C[C@H](N(C)C)[C@H]2O)[C@](C)(OC)C[C@@H](C)C(=O)[C@H](C)[C@@H](O)[C@]1(C)O` [CLARITHROMYCIN], in the series on Mycobacterium avium [17], the inhibition at 2 µg/mL worked out at 95%. This molecule also showed an MIC90 with Mycobacterium avium [18] of 2 µg/mL (≈ 2.67 µM).
For the molecule `CO[C@H]1/C=C/O[C@@]2(C)Oc3c(C)c(O)c4c(O)c(c(/C=N/N5CCN(C)CC5)c(O)c4c3C2=O)NC(=O)/C(C)=C\C=C\[C@H](C)[C@H](O)[C@@H](C)[C@@H](O)[C@@H](C)[C@H](OC(C)=O)[C@@H]1C` [RIFAMPIN], in the series on Mycobacterium avium [17], the inhibition at 2 µg/mL came to 90%. Further, the inhibition at 1 µg/mL (with Klebsiella aerogenes [19]; in series [20]; in the series on Pseudomonas aeruginosa [21]; in the series on Streptococcus pyogenes [22]; in the series with Salmonella typhimurium [23]; in the series with Escherichia coli [24]) was 100% throughout. Moreover, the inhibition at 1 µg/mL with Staphylococcus aureus [25], in the series on Bacillus subtilis [26] and with Listeria monocytogenes [27] was 100% each time. For the same molecule, the MIC90 turned out to be 0.5 µg/mL (≈ 0.608 µM) in series [1] and 2 µg/mL (≈ 2.43 µM) against Mycobacterium avium [18]. Also, the Inhibition in the series on Escherichia coli [2], with Bacillus subtilis [3], in the series on Staphylococcus aureus [4], with Listeria monocytogenes [7], with Streptococcus pyogenes [8] and in the series with Klebsiella aerogenes [9] was 100% each time. Moreover, the Inhibition (in the series on Pseudomonas aeruginosa [12]; with Salmonella typhimurium [14]; in series [16]) was 100% throughout. The MIC was 100 µg/mL (≈ 122 µM) in the series with Escherichia coli [2]; greater than 100 µg/mL with Klebsiella aerogenes [9]; greater than 100 µg/mL in the series on Pseudomonas aeruginosa [12]; greater than 100 µg/mL with Proteus vulgaris; greater than 100 µg/mL with Salmonella typhimurium [14].

Values taken from ChEMBL document CHEMBL1146217, “Growth inhibition of Mycobacterium bovis, Mycobacterium tuberculosis and Mycobacterium avium in vitro: effect of 1-beta-D-2'-arabinofuranosyl and 1-(2'-deoxy-2'-fluoro-beta-D-2'-ribofuranosyl) pyrimidine nucleoside analogs” (J Med Chem, 2007).
